# Measured values from ChEMBL document CHEMBL1781932 (J Med Chem, 2011).
# Assays:
# Type in all cases: functional
# Staphylococcus aureus [1] = test: Antimicrobial activity against tetracycline-susceptible Staphylococcus aureus isolate 101 by CLSI dilution method
# Staphylococcus aureus [2] = test: Antimicrobial activity against methicillin-, tetracycline-resistant Staphylococcus aureus isolate 161 harboring tetM gene by CLSI dilution method
# Staphylococcus aureus [3] = test: Antimicrobial activity against tetracycline-resistant Staphylococcus aureus isolate 158 harboring tetK gene by CLSI dilution method
# Enterococcus faecalis [4] = test: Antimicrobial activity against tetracycline-susceptible Enterococcus faecalis isolate 103 by CLSI dilution method
# Procedure, shortened: (§1)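 Broth microdilution per CLSI in fresh cation-adjusted Mueller Hinton broth, kept at 4 °C before testing, with defibrinated horse blood added as appropriate. Strains were from ATCC. MIC in µg/mL. Runs were accepted when comparator antibiotics against ATCC quality-control strains fell within recommended ranges.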
# Enterococcus faecalis [5] = test: Antimicrobial activity against tetracycline-resistant Enterococcus faecalis isolate 159 harboring […] gene by CLSI dilution method
# Streptococcus pneumoniae [6] = test: Antimicrobial activity against tetracycline-susceptible Streptococcus pneumoniae isolate 106 by CLSI dilution method; procedure, shortened: as §1
# Streptococcus pneumoniae [7] = test: Antimicrobial activity against tetracycline-resistant Streptococcus pneumoniae isolate 160 harboring tetM gene by CLSI dilution method
# Escherichia coli [8] = test: Antimicrobial activity against tetracycline-susceptible Escherichia coli isolate 107 by CLSI dilution method; procedure, shortened: as §1
# Escherichia coli [9] = test: Antimicrobial activity against tetracycline-resistant Escherichia coli isolate 155 harboring tetA gene by CLSI dilution method
# Acinetobacter baumannii = test: Antimicrobial activity against tetracycline-susceptible Acinetobacter baumannii isolate 110 by CLSI dilution method; procedure, shortened: as §1
# Pseudomonas aeruginosa = test: Antimicrobial activity against tetracycline-susceptible Pseudomonas aeruginosa isolate 111 by CLSI dilution method; procedure, shortened: as §1
# Enterobacter cloacae = test: Antimicrobial activity against tetracycline-susceptible Enterobacter cloacae isolate 108 by CLSI dilution method; procedure, shortened: as §1
# Klebsiella pneumoniae [10] = test: Antimicrobial activity against tetracycline-susceptible Klebsiella pneumoniae isolate 109 by CLSI dilution method; procedure, shortened: as §1
# Klebsiella pneumoniae [11] = test: Antimicrobial activity against tetracycline-resistant Klebsiella pneumoniae isolate 153 harboring tetA gene by CLSI dilution method
SMILES,MIC (Staphylococcus aureus [1]) [µg/mL],MIC (Staphylococcus aureus [2]) [µg/mL],MIC (Staphylococcus aureus [3]) [µg/mL],MIC (Enterococcus faecalis [4]) [µg/mL],MIC (Enterococcus faecalis [5]) [µg/mL],MIC (Streptococcus pneumoniae [6]) [µg/mL],MIC (Streptococcus pneumoniae [7]) [µg/mL],MIC (Escherichia coli [8]) [µg/mL],MIC (Escherichia coli [9]) [µg/mL],MIC (Acinetobacter baumannii) [µg/mL],MIC (Pseudomonas aeruginosa) [µg/mL],MIC (Enterobacter cloacae) [µg/mL],MIC (Klebsiella pneumoniae [10]) [µg/mL],MIC (Klebsiella pneumoniae [11]) [µg/mL]
CN(C)[C@@H]1C(O)=C(C(N)=O)C(=O)[C@@]2(O)C(O)=C3C(=O)c4c(cc5ccc(CN6CC(O)C6)cc5c4O)C[C@H]3C[C@@H]12,0.5,4,1,0.5,4,0.0625,0.5,1,8,4,32,2,4,8
CN(C)[C@@H]1C(O)=C(C(N)=O)C(=O)[C@@]2(O)C(O)=C3C(=O)c4c(c(Cl)c5ccc(F)cc5c4O)C[C@H]3C[C@@H]12,2,2,2,2,2,> 32,> 32,> 32,> 32,> 32,> 32,> 32,> 32,> 32
COC1CN(Cc2ccc3cc4c(c(O)c3c2)C(=O)C2=C(O)[C@]3(O)C(=O)C(C(N)=O)=C(O)[C@@H](N(C)C)[C@@H]3C[C@@H]2C4)C1,1,4,0.5,1,8,0.0625,0.5,2,16,2,> 32,8,4,16
CC(C)Oc1c2c(c(O)c3cc(CN4CCC4)ccc13)C(=O)C1=C(O)[C@]3(O)C(=O)C(C(N)=O)=C(O)[C@@H](N(C)C)[C@@H]3C[C@@H]1C2,0.125,4,0.25,0.5,4,0.0313,0.0625,4,16,2,> 32,16,16,32
CNCc1ccc2c(N(C)C)c3c(c(O)c2c1)C(=O)C1=C(O)[C@]2(O)C(=O)C(C(N)=O)=C(O)[C@@H](N(C)C)[C@@H]2C[C@@H]1C3,0.25,2,0.5,0.5,4,0.125,0.5,2,32,2,> 32,8,4,32
CN(Cc1ccc2cc3c(c(O)c2c1)C(=O)C1=C(O)[C@]2(O)C(=O)C(C(N)=O)=C(O)[C@@H](N(C)C)[C@@H]2C[C@@H]1C3)c1ccccc1,1,8,1,4,4,2,2,> 32,> 32,> 32,> 32,> 32,> 32,> 32
CC(=O)NC1CN(Cc2ccc3cc4c(c(O)c3c2)C(=O)C2=C(O)[C@]3(O)C(=O)C(C(N)=O)=C(O)[C@@H](N(C)C)[C@@H]3C[C@@H]2C4)C1,2,8,2,2,16,0.25,2,4,16,16,> 32,8,16,16
CN(C)c1ccc2c(O)c3c(cc2c1)C[C@H]1C[C@H]2[C@H](N(C)C)C(O)=C(C(N)=O)C(=O)[C@@]2(O)C(O)=C1C3=O,2,4,2,4,4,16,32,> 32,> 32,> 32,> 32,> 32,> 32,> 32
